Calls of active or inactive are those of the source. No cut-off for these calls is given here.
How the values were obtained:
Oryctolagus cuniculus [1] = species: Oryctolagus cuniculus; test: Inhibition of rabbit plasma Lp-PLA2 at 100 nM by liquid scintillation counting; type: cell-free
Method in brief: (§1)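 Plasma used as the enzyme source. Compounds were added from DMSO solution to buffer of 50 mmol/L HEPES (pH 7.4) and 150 mmol/L NaCl. Preincubated 5 min at 37 °C, then [3H]PAF (1uCi) was added and incubated 10 min at 37 °C. Lipids were extracted with CHCl3/MeOH (2:1) and centrifuged at 12000g, 4 °C, 15 min. Supernatant radioactivity was counted. Result is % inhibition at the tested concentration.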

Oryctolagus cuniculus [2] = species: Oryctolagus cuniculus; test: Inhibition of rabbit plasma Lp-PLA2 at 10 nM by liquid scintillation counting; type: cell-free; method in brief: as §1
Homo sapiens [3] = species: Homo sapiens; test: Inhibition of human plasma Lp-PLA2 at 1 nM by liquid scintillation counting; type: cell-free; method in brief: as §1
Homo sapiens [4] = species: Homo sapiens; test: Inhibition of human plasma Lp-PLA2 at 10 nM by liquid scintillation counting; type: cell-free; method in brief: as §1
Mus musculus [5] = test: Inhibition of plasma Lp-PLA2 in Apo-E mouse model at 50 mg/kg, ip measured after 24 hrs by in vivo inhibition assay; type: functional, organism-based; design: dose 50 mg/kg
Oryctolagus cuniculus [6] = species: Oryctolagus cuniculus; test: Inhibition of rabbit plasma Lp-PLA2 at 10 microM by liquid scintillation counting; type: cell-free; method in brief: as §1
Oryctolagus cuniculus [7] = species: Oryctolagus cuniculus; test: Inhibition of rabbit plasma Lp-PLA2 at 1 microM by liquid scintillation counting; type: cell-free; method in brief: as §1
Mus musculus [8] = test: Inhibition of plasma Lp-PLA2 in Apo-E mouse model at 50 mg/kg, ip measured after 12 hrs by in vivo inhibition assay; type: functional, organism-based; design: dose 50 mg/kg

CC(C)N(C)Cc1nnc(Cn2c(SCc3ccc(F)cc3)nc(=O)c3c2CCC3)n1Cc1ccc(-c2ccc(C(F)(F)F)cc2)cc1
inhibition (Oryctolagus cuniculus [1]): 85% | inhibition (Oryctolagus cuniculus [2]): 13% | inhibition (Homo sapiens [3]): 35% | inhibition (Homo sapiens [4]): 77%

O=c1nc(SCc2ccc(F)cc2)n(Cc2ncc(CN3CCCCC3)n2Cc2ccc(-c3ccc(C(F)(F)F)cc3)cc2)c2c1CCC2
inhibition (Oryctolagus cuniculus [1]): 86% | inhibition (Oryctolagus cuniculus [2]): 11% | inhibition (Homo sapiens [3]): 58% | inhibition (Homo sapiens [4]): 69%

C[C@@H]1CN(Cc2nnc(Cn3c(SCc4ccc(F)cc4)nc(=O)c4c3CCC4)n2Cc2ccc(-c3ccc(C(F)(F)F)cc3)cc2)C[C@H](C)O1
inhibition (Oryctolagus cuniculus [1]): 76% | inhibition (Oryctolagus cuniculus [2]): 16% | inhibition (Homo sapiens [3]): 23% | inhibition (Homo sapiens [4]): 69%

CC(=O)NCc1nnc(Cn2c(SCc3ccc(F)cc3)nc(=O)c3c2CCC3)n1Cc1ccc(-c2ccc(C(F)(F)F)cc2)cc1
inhibition (Oryctolagus cuniculus [1]): 67% | inhibition (Oryctolagus cuniculus [2]): 8% | inhibition (Homo sapiens [3]): 44% | inhibition (Homo sapiens [4]): 67%

O=c1nc(SCc2ccc(F)cc2)n(Cc2ncc(C[N+]3(Cc4ccc(F)cc4)CCCC3)n2Cc2ccc(-c3ccc(C(F)(F)F)cc3)cc2)c2c1CCC2
inhibition (Oryctolagus cuniculus [2]): 88% | inhibition (Homo sapiens [3]): 79% | inhibition (Homo sapiens [4]): 97%

CN(C)C1CCN(Cc2nnc(Cn3c(SCc4ccc(F)cc4)nc(=O)c4c3CCC4)n2Cc2ccc(-c3ccc(C(F)(F)F)cc3)cc2)CC1
inhibition (Oryctolagus cuniculus [1]): 82% | inhibition (Oryctolagus cuniculus [2]): 11% | inhibition (Homo sapiens [3]): 57% | inhibition (Homo sapiens [4]): 71%

C[N+](C)(Cc1ccc(F)cc1)Cc1nnc(Cn2c(SCc3ccc(F)cc3)nc(=O)c3c2CCC3)n1Cc1ccc(-c2ccc(C(F)(F)F)cc2)cc1
inhibition (Oryctolagus cuniculus [1]): 97% | inhibition (Oryctolagus cuniculus [2]): 91% | inhibition (Mus musculus [5]): Active | inhibition (Homo sapiens [3]): 95% | inhibition (Homo sapiens [4]): 99%

CN(Cc1nnc(Cn2c(SCc3ccc(F)cc3)nc(=O)c3c2CCC3)n1Cc1ccc(-c2ccc(C(F)(F)F)cc2)cc1)C1CC1
inhibition (Oryctolagus cuniculus [1]): 86% | inhibition (Oryctolagus cuniculus [2]): 16% | inhibition (Homo sapiens [3]): 38% | inhibition (Homo sapiens [4]): 77%

CCN1CCN(Cc2nnc(Cn3c(SCc4ccc(F)cc4)nc(=O)c4c3CCC4)n2Cc2ccc(-c3ccc(C(F)(F)F)cc3)cc2)CC1
inhibition (Oryctolagus cuniculus [1]): 90% | inhibition (Oryctolagus cuniculus [2]): 20% | inhibition (Homo sapiens [3]): 64% | inhibition (Homo sapiens [4]): 82%

Cc1ccc(-c2ccc(Cn3ccnc3Cn3c(SCc4ccc(F)cc4)nc(=O)c4c3CCC4)cc2)cc1
inhibition (Oryctolagus cuniculus [6]): 28%

CC(O)c1nnc(Cn2c(SCc3ccc(F)cc3)nc(=O)c3c2CCC3)n1Cc1ccc(-c2ccc(C(F)(F)F)cc2)cc1 (configuration not stated)
inhibition (Oryctolagus cuniculus [1]): 90% | inhibition (Oryctolagus cuniculus [2]): 29% | inhibition (Homo sapiens [3]): 68% | inhibition (Homo sapiens [4]): 89%

O=c1nc(SCc2ccc(F)cc2)n(Cc2nnc(C3CC3)n2Cc2ccc(-c3ccc(C(F)(F)F)cc3)cc2)c2c1CCC2
inhibition (Oryctolagus cuniculus [1]): 87% | inhibition (Oryctolagus cuniculus [2]): 34% | inhibition (Homo sapiens [3]): 68% | inhibition (Homo sapiens [4]): 93%

C[N+](C)(Cc1ccc(F)cc1)Cc1cnc(Cn2c(SCc3ccc(F)cc3)nc(=O)c3c2CCC3)n1Cc1ccc(-c2ccc(C(F)(F)F)cc2)cc1
inhibition (Oryctolagus cuniculus [1]): 99% | inhibition (Oryctolagus cuniculus [2]): 97% | inhibition (Homo sapiens [3]): 85% | inhibition (Homo sapiens [4]): 97%

C[N+](C)(C)Cc1nnc(Cn2c(SCc3ccc(F)cc3)nc(=O)c3c2CCC3)n1Cc1ccc(-c2ccc(C(F)(F)F)cc2)cc1
inhibition (Oryctolagus cuniculus [1]): 93% | inhibition (Oryctolagus cuniculus [2]): 91% | inhibition (Homo sapiens [3]): 77% | inhibition (Homo sapiens [4]): 97%

O=c1nc(SCc2ccc(F)cc2)n(Cc2nccn2Cc2ccc(-c3ccccc3)cc2)c2c1CCC2
inhibition (Oryctolagus cuniculus [6]): 3%

O=c1nc(SCc2ccc(F)cc2)n(Cc2ncc(CN3CCCC3)n2Cc2ccc(-c3ccc(C(F)(F)F)cc3)cc2)c2c1CCC2
inhibition (Oryctolagus cuniculus [1]): 79% | inhibition (Oryctolagus cuniculus [2]): 10% | inhibition (Homo sapiens [3]): 21% | inhibition (Homo sapiens [4]): 67%

O=c1nc(SCc2ccc(F)cc2)n(Cc2nccn2Cc2ccc(-c3ccc(C(F)(F)F)cc3)cc2)c2c1CCC2
inhibition (Oryctolagus cuniculus [7]): 80% | inhibition (Oryctolagus cuniculus [1]): 17%

CCN(CC)Cc1cnc(Cn2c(SCc3ccc(F)cc3)nc(=O)c3c2CCC3)n1Cc1ccc(-c2ccc(C(F)(F)F)cc2)cc1
inhibition (Oryctolagus cuniculus [1]): 88% | inhibition (Oryctolagus cuniculus [2]): 10% | inhibition (Homo sapiens [3]): 52% | inhibition (Homo sapiens [4]): 75%

O=c1nc(SCc2ccc(F)cc2)n(Cc2nnc(CO)n2Cc2ccc(-c3ccc(C(F)(F)F)cc3)cc2)c2c1CCC2
inhibition (Oryctolagus cuniculus [1]): 73% | inhibition (Oryctolagus cuniculus [2]): 23% | inhibition (Homo sapiens [3]): 58% | inhibition (Homo sapiens [4]): 65%

Cc1nnc(Cn2c(SCc3ccc(F)cc3)nc(=O)c3c2CCC3)n1Cc1ccc(-c2ccc(C(F)(F)F)cc2)cc1
inhibition (Oryctolagus cuniculus [1]): 79% | inhibition (Oryctolagus cuniculus [2]): 10% | inhibition (Homo sapiens [3]): 11% | inhibition (Homo sapiens [4]): 73%

CN(Cc1ccc(F)cc1)Cc1nnc(Cn2c(SCc3ccc(F)cc3)nc(=O)c3c2CCC3)n1Cc1ccc(-c2ccc(C(F)(F)F)cc2)cc1
inhibition (Oryctolagus cuniculus [1]): 90% | inhibition (Oryctolagus cuniculus [2]): 10% | inhibition (Homo sapiens [3]): 71% | inhibition (Homo sapiens [4]): 93%

CCCCCCCCCCc1cnc(Cn2c(SCc3ccc(F)cc3)nc(=O)c3c2CCC3)n1CCN(CC)CC
inhibition (Oryctolagus cuniculus [6]): 6%

CCn1c(Cc2ccc(-c3ccc(C(F)(F)F)cc3)cc2)nnc1Cn1c(SCc2ccc(F)cc2)nc(=O)c2c1CCC2
inhibition (Oryctolagus cuniculus [6]): 40%

CN(C)Cc1cnc(Cn2c(SCc3ccc(F)cc3)nc(=O)c3c2CCC3)n1Cc1ccc(-c2ccc(C(F)(F)F)cc2)cc1
inhibition (Oryctolagus cuniculus [1]): 87% | inhibition (Oryctolagus cuniculus [2]): 13% | inhibition (Homo sapiens [3]): 54% | inhibition (Homo sapiens [4]): 75%

CCCCCCCCCCc1nnc(Cn2c(SCc3ccc(F)cc3)nc(=O)c3c2CCC3)n1CC
inhibition (Oryctolagus cuniculus [6]): 27%

CCCc1nnc(Cn2c(SCc3ccc(F)cc3)nc(=O)c3c2CCC3)n1Cc1ccc(-c2ccc(C(F)(F)F)cc2)cc1
inhibition (Oryctolagus cuniculus [1]): 88% | inhibition (Oryctolagus cuniculus [2]): 25% | inhibition (Homo sapiens [3]): 65% | inhibition (Homo sapiens [4]): 88%

CCS(=O)(=O)NCc1nnc(Cn2c(SCc3ccc(F)cc3)nc(=O)c3c2CCC3)n1Cc1ccc(-c2ccc(C(F)(F)F)cc2)cc1
inhibition (Oryctolagus cuniculus [1]): 75% | inhibition (Oryctolagus cuniculus [2]): 7% | inhibition (Homo sapiens [3]): 49% | inhibition (Homo sapiens [4]): 68%

CCN(CC)CCN(Cc1ccc(-c2ccc(C(F)(F)F)cc2)cc1)C(=O)Cn1c(SCc2ccc(F)cc2)nc(=O)c2c1CCC2
inhibition (Mus musculus [8]): Active | inhibition (Oryctolagus cuniculus [1]): 99% | inhibition (Oryctolagus cuniculus [2]): 82% | inhibition (Homo sapiens [3]): 80% | inhibition (Homo sapiens [4]): 95%

CN(C)Cc1nnc(Cn2c(SCc3ccc(F)cc3)nc(=O)c3c2CCC3)n1Cc1ccc(-c2ccc(C(F)(F)F)cc2)cc1
inhibition (Oryctolagus cuniculus [1]): 88% | inhibition (Oryctolagus cuniculus [2]): 21% | inhibition (Homo sapiens [3]): 62% | inhibition (Homo sapiens [4]): 85%

CCn1c(Cn2c(SCc3ccc(F)cc3)nc(=O)c3c2CCC3)nnc1-c1ccc(-c2ccc(C(F)(F)F)cc2)cc1
inhibition (Oryctolagus cuniculus [7]): 21% | inhibition (Oryctolagus cuniculus [6]): 34%

O=c1nc(SCc2ccc(F)cc2)n(Cc2nccn2Cc2ccc(-c3ccc(Cl)cc3)cc2)c2c1CCC2
inhibition (Oryctolagus cuniculus [7]): 2% | inhibition (Oryctolagus cuniculus [6]): 50%

CCN(CC)Cc1nnc(Cn2c(SCc3ccc(F)cc3)nc(=O)c3c2CCC3)n1Cc1ccc(-c2ccc(C(F)(F)F)cc2)cc1
inhibition (Oryctolagus cuniculus [1]): 85% | inhibition (Oryctolagus cuniculus [2]): 21% | inhibition (Homo sapiens [3]): 60% | inhibition (Homo sapiens [4]): 78%

CCCCCCCCCCCCn1ccnc1Cn1c(SCc2ccc(F)cc2)nc(=O)c2c1CCC2
inhibition (Oryctolagus cuniculus [7]): 42% | inhibition (Oryctolagus cuniculus [6]): 88%

CC(C)c1nnc(Cn2c(SCc3ccc(F)cc3)nc(=O)c3c2CCC3)n1Cc1ccc(-c2ccc(C(F)(F)F)cc2)cc1
inhibition (Oryctolagus cuniculus [1]): 91% | inhibition (Oryctolagus cuniculus [2]): 34% | inhibition (Homo sapiens [3]): 71% | inhibition (Homo sapiens [4]): 92%

CCN(CC)CCn1c(-c2ccc(-c3ccc(C(F)(F)F)cc3)cc2)cnc1Cn1c(SCc2ccc(F)cc2)nc(=O)c2c1CCC2
inhibition (Oryctolagus cuniculus [7]): 16% | inhibition (Oryctolagus cuniculus [6]): 20%

O=c1nc(SCc2ccc(F)cc2)n(Cc2nncn2Cc2ccc(-c3ccc(C(F)(F)F)cc3)cc2)c2c1CCC2
inhibition (Oryctolagus cuniculus [7]): 95% | inhibition (Oryctolagus cuniculus [1]): 67%

COC(=O)C(C)(C)N1CCN(Cc2nnc(Cn3c(SCc4ccc(F)cc4)nc(=O)c4c3CCC4)n2Cc2ccc(-c3ccc(C(F)(F)F)cc3)cc2)CC1
inhibition (Oryctolagus cuniculus [1]): 67% | inhibition (Oryctolagus cuniculus [2]): 15% | inhibition (Homo sapiens [3]): 45% | inhibition (Homo sapiens [4]): 51%

Reference: ChEMBL document CHEMBL2331148, “Design and synthesis of imidazole and triazole derivatives as Lp-PLA₂ inhibitors and the unexpected discovery of highly potent quaternary ammonium salts” (Bioorg Med Chem Lett, 2013)
